# Test results published in paper PMC4486003 (Biomaterials, 2015).
# B1: PEGylated knob B peptide AHRPYAAC-PEG (peptide)
# peptide: AHRPYAAC
# modifications: not fully specified; 5 kDa maleimide-PEG conjugated to the cysteine-terminated peptide
# Tests used:
# hole B = conditions: knob B mimic derived from chicken; ref [19], [20]; cited from earlier work
# fibrinogen Fragment D = target: T1, fibrinogen Fragment D (Homo sapiens, UniProt P02671+P02675+P02679); test: Surface plasmon resonance; format: binding; conditions: SPR; concentrations 5 μM to 1.5 mM
# T1 sequence (P02675 164-491 limits assumed): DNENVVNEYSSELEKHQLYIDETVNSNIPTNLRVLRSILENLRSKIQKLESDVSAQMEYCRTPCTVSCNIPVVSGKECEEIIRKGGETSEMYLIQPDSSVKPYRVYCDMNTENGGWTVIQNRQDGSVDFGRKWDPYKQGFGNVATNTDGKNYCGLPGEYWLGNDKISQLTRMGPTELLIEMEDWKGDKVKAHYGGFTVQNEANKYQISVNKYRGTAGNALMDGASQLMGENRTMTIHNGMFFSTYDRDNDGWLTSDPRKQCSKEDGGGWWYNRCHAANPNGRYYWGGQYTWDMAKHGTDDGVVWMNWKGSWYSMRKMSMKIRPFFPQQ
# T1 sequence (P02679 89-432 partner limits assumed): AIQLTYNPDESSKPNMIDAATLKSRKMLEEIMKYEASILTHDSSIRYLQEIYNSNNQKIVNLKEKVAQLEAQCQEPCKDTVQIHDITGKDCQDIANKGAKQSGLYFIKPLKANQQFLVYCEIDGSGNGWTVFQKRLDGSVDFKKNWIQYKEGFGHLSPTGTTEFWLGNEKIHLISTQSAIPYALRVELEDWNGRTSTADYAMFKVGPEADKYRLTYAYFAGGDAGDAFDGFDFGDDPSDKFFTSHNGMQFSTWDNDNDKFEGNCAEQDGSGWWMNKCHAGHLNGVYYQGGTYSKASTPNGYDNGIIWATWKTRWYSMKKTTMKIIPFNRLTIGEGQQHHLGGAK
# T1 sequence (P02671 124-225 partner limits assumed): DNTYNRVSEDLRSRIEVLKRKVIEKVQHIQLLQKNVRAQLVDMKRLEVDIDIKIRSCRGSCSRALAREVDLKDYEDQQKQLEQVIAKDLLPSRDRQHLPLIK
# Procedure, shortened: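 Fragment D came from human fibrinogen (2 mg/mL) digested overnight at room temperature with plasmin (0.1 U/mL), then isolated on GPRPAA beads. It was covalently coupled to self-assembled-monolayer gold chips to about 1500 RU in 3 flow cells, with 1 reference cell. Test compound was run at five concentrations (5 μM–1.5 mM) in duplicate: 25 μL/min for 4 min, then 5 min dissociation. Kinetic models were fitted and judged by residuals.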
# single fibrin fibers = test: Single fibrin fiber breaking strain/extensibility; design: species or system human; conditions: for average single fiber breaking strain: percentage of original fiber length, 305 nm/s
# Procedure, shortened: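 Fibrinogen and test compound were preincubated at 37°C for 15 min at pH 7.4 (140 mM NaCl, 10 mM HEPES, 5 mM CaCl₂); test compound finals were 1 mM, 250 μM and 100 μM. Thrombin and FXIII were added (finals: fibrinogen 3.2 μM, 0.3 NIH u/ml, 9.00 Loewy u/ml). Clots formed 75 min on striated substrates and were bead-labelled. An AFM tip stretched single fibers at 305 nm/s until rupture. Strain = (L′−L_initial)/L_initial, given as % of original length.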
# fibrin network = conditions: cited from earlier work
# fibrin polymerization [1] = target: T2, fibrin polymerization (Homo sapiens, UniProt P02671+P02675+P02679); test: Percent clottable protein; format: biochemical; conditions: from percent clottability
# T2 sequence (P02675 45-491 limits assumed): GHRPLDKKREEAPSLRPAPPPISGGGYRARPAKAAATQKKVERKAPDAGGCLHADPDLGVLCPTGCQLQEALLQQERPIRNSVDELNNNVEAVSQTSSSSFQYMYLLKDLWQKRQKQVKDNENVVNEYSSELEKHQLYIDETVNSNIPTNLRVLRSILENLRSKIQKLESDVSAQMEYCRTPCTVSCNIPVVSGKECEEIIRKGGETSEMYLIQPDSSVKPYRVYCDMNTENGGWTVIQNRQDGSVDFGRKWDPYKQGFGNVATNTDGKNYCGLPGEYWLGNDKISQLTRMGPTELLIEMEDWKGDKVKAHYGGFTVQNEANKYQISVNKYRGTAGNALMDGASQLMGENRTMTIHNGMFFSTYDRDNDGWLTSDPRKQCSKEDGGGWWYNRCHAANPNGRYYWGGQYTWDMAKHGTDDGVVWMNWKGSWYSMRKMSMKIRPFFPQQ
# T2 sequence (P02679 27-433 partner limits assumed): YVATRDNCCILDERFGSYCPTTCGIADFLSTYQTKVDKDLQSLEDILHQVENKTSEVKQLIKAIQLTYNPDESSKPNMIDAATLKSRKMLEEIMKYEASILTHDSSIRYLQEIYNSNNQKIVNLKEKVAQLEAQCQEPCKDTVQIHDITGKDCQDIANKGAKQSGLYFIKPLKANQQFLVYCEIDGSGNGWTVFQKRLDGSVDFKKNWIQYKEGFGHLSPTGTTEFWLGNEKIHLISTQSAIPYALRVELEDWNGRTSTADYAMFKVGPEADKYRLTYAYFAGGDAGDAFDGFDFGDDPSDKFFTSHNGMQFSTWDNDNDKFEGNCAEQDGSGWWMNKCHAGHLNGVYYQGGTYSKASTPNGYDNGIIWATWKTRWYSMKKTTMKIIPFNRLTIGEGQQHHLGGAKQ
# T2 sequence (P02671 36-866 partner limits assumed): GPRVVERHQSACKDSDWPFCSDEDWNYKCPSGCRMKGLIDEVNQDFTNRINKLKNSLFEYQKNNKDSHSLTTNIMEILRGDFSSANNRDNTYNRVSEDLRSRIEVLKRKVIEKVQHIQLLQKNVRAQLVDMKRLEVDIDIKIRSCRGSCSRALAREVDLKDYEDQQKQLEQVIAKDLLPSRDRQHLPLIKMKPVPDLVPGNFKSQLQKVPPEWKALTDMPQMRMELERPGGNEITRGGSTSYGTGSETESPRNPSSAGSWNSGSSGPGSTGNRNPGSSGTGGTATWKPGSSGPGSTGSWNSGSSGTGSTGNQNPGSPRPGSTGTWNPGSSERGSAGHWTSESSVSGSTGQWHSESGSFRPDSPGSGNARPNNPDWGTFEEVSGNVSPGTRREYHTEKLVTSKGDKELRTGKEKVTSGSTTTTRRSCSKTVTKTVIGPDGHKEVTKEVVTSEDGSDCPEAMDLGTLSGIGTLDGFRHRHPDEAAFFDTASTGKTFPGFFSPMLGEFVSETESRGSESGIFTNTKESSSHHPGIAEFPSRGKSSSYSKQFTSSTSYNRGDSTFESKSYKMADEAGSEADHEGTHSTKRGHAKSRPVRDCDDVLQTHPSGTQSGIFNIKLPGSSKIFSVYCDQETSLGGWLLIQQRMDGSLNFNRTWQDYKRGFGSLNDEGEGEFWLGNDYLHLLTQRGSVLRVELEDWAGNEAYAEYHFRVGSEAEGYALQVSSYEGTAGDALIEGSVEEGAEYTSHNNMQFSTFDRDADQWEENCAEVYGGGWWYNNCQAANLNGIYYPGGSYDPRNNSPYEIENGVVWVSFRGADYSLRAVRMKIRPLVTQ
# Procedure, shortened: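 Test compound at final 1, 0.25 or 0.1 mM was added to clots at pH 7.4 (25 mM HEPES, 150 mM NaCl) with final fibrinogen 1 mg/mL, thrombin 0.25 U/mL and CaCl₂ 5 mM. A350 was read every minute for 1 h. Clot liquor was then assayed for total protein (Quant-it). Percent clottable protein was computed against fibrinogen-only, no-thrombin samples.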
# fibrin polymerization [2] = conditions: high concentrations; ref [15]; cited from earlier work
# [3] = target: human fibrinogen Fragment D (human); test: SPR
# [4] = 1:1 molar ratio fibrinogen:knob mimic, ref [11]
molecule,measurement,setting,value
AHRP,binding specificity,hole B,only bind to hole B
AHRPYAAC-PEG,binding to fragment D (in words),fibrinogen Fragment D,"at a minimum, micromolar concentrations of PEGylated knob B peptides are required to observe binding to fibrinogen"
same,average single fiber breaking strain,single fibrin fibers; 100 μM,171%
same,average single fiber breaking strain,single fibrin fibers; 250 μM,164%
same,average single fiber breaking strain,single fibrin fibers; 1 mM,202%
same,increase of average breaking strain vs unmodified fibrin fibers,"single fibrin fibers; 1 mM, stretched at 305 nm/s",20%
same,fiber extensibility (in words),single fibrin fibers; concentrations above its Kd,increase extensibility of fibers
same,fiber extensibility (in words),single fibrin fibers; concentrations near its Kd,decreases the extensibility of fibers
same,complex modulus (G*),fibrin network; [4],increased the complex modulus
same,susceptibility to degradation,fibrin network; [4],decreased susceptibility to degradation
GHRPY [reference compound],network structure and fibrinolysis,"fibrin network; bovine knob B mimic, ref [18], [21]",altered network structure and delayed fibrinolysis
GPSPFPAC,effect on polymerization (in words),fibrin polymerization [1]; all concentrations tested,not significantly affected
GPSPFPAC-PEG,inhibition of polymerization (in words),fibrin polymerization [1]; 1 mM,significantly inhibited
Gly-Pro-Arg-Pro [GPRP],fibrin polymerization,fibrin polymerization [2],polymerization is inhibited
B1,"Kd1 (2-site model, higher-affinity site, assumed knob B:hole b)",[3],57 µM
